LMPTP block = LMPTP (human) inhibition. inhibition, % at 20 µM. P24666. recombinant LMPTP-A, OMFP fluorogenic substrate, fluorescence intensity. AID 651560. 360,000 tested, 0.22% active;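 active means compounds that cut the enzyme signal by at least half of the control window in the single-dose screen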
Target sequence (P24666 whole entry, looked up): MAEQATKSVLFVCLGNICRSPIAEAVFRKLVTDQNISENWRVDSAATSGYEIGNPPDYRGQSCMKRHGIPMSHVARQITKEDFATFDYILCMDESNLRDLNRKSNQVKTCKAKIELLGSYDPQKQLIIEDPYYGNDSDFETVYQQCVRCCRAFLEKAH
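Test system – LMPTP-A phosphatase enzyme · Quantity – 0.625 nM LMPTP-A final · Reagent – OMFP substrate, 400 µM final · Dosing – one test concentration per compound, 20 µM, with 3% DMSO overall · Timing – 50 min enzyme reaction at room temperature, protected from light · Detection – fluorescence intensity · Controls – substrate-only low control, DMSO enzyme-plus-substrate high control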
STEP inh = inhibitors of human striatal-enriched phosphatase STEP. P54829. recombinant STEP, OMFP fluorogenic substrate, fluorescence. inhibition, % at 20 µM. 360,000 tested, 0.25% active;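 active means inhibition at 20 µM, scaled per plate between control wells, above about 37%, limit read from the data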
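System: STEP (striatal-enriched tyrosine phosphatase) enzyme, cell-free; medium: Bis-Tris pH 6.0 buffer with DTT, detergent; dosing: 20 µM, 1% DMSO; times: reaction 20 min, ambient temperature; detection: fluorescence, 480/540 nm; read-out basis: normalized % inhibition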
rCAG binder = binds r(CAG) RNA repeats; r(CAG) RNA repeat, TO-PRO-1 dye displacement fluorescence; inhibition, % at 3 µM; 370,000 tested, 1.3% active;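 active means inhibition above the plate cutoff, the mean of all test compounds on that plate plus 3 SD, cut at about 35% in these data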;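 further: higher means more dye released from RNA so lower well fluorescence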
Scp-1 inhibitor = inhibitors of human Scp-1 phosphatase; Recombinant Scp1, phosphopeptide, malachite green phosphate absorbance; 340,000 tested, 0.88% active; inhibition, % at 20 µM; Q9GZU7;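 active means inhibition above about 50% at 20 µM, limit read from the data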
Target sequence (Q9GZU7 76-261 limits assumed): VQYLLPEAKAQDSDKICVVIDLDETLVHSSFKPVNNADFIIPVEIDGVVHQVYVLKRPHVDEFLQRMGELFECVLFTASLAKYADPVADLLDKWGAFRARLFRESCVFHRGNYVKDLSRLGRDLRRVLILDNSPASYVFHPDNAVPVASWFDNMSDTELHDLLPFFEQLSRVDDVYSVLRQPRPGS
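Test system: SCP-1 phosphatase catalytic domain, residues 76-261 | Compound dosing: One concentration, 20 µM, with 1.0% DMSO | Schedule: 45 min room-temperature reaction, 5 min colour, 30 min stabiliser | Detection: Absorbance at 630 nm | Read-out basis: % inhibition of SCP-1 phosphate liberation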
NadD block = inhibitors of Staphylococcus aureus NadD. AID 602399. inhibition, % at 20 µM. purified NadD enzyme, colorimetric absorbance read-out. 360,000 tested, 0.78% active; in the data active means inhibition above about 26%
Each line names hits and unclear results; the compound was inactive in the other large screens. An excerpt weighted towards active compounds, which were near 2.6% of everything screened.

C=CCN1[C@H](CO)[C@H](c2ccc(C#CC3(O)CCCC3)cc2)[C@@H]1C#N	none (no result: LMPTP block, STEP inh, Scp-1 inhibitor, NadD block)
Cc1cc2oc(=O)cc(CN3CCN(C/C=C/c4ccccc4)CC3)c2cc1O	none (no result: Scp-1 inhibitor)
CCOc1cc2c(cc1/C=C(/C#N)c1ccc(C(=O)O)cc1)OCO2	none
Cc1nc(N)nc(N)c1-c1ccc([N+](=O)[O-])cc1	LMPTP block 66.8
COc1ccc(OC)c(-c2c3cc(O)c(=O)cc-3oc3cc(O)c(O)cc23)c1	LMPTP block 78, Scp-1 inhibitor 68, NadD block 39 (no result: rCAG binder)
Cc1nc(S/C(=C/c2ccc(-c3ccc(C(=O)O)cc3)o2)C(=O)O)n[nH]1	Scp-1 inhibitor 75
CCOC(=O)/C(C)=C1\NC(C)(C)Cc2ccccc21	Scp-1 inhibitor 100.8
O=C(/C=C/c1ccc(Br)cc1)NC(=O)c1ccccc1O	LMPTP block 56.5, Scp-1 inhibitor 58.6
O=C1CC(O)C(Cc2ccccc2)N1 (stereo not drawn)	none (no result: LMPTP block, STEP inh, Scp-1 inhibitor, NadD block)
C/C(=N\NS(=O)(=O)c1ccc(Cl)c([N+](=O)[O-])c1)c1cc2ccccc2o1	LMPTP block 60.3
CCOC(=O)[C@@]12CCCC=C1N(CCc1ccc(Cl)cc1)C(=O)[C@H]2CC(=O)NCCCCc1ccccc1	none (no result: LMPTP block, STEP inh, Scp-1 inhibitor, NadD block)
O=C(N/N=C/c1ccc([N+](=O)[O-])o1)c1cc2c(ccc3ccccc32)o1	LMPTP block 79.1, STEP inh 95.3, Scp-1 inhibitor 93.7
C[C@H](CO)N1C[C@H](C)[C@@H](CN(C)C(=O)NC2CCCCC2)Oc2ccc(NS(=O)(=O)c3ccccc3)cc2C1=O	none
COc1cc(C(=O)Nc2scc(-c3ccccc3)c2C(=O)O)cc(OC)c1OC	rCAG binder 49.3
CC(C)(C)C(=O)OC12CCCN(C1)/C(=C/c1cccnc1)C2 (stereo not drawn)	none (no result: LMPTP block, STEP inh, Scp-1 inhibitor, NadD block)
O=C(NCc1ccco1)c1ccc([N+](=O)[O-])o1	Scp-1 inhibitor 58.7
O=C(COC(=O)c1ccccc1Oc1ccccc1)NCc1ccco1	Scp-1 inhibitor 69.9
CCCc1cc(=O)[nH]c(Nc2ccc(O)cc2)n1	none
Oc1ccccc1C=NC(N=Cc1ccccc1O)c1ccccc1O (stereo not drawn)	none (no result: LMPTP block, STEP inh, Scp-1 inhibitor, NadD block)
Cc1ccc(Cl)cc1N1CCN(C(=O)Cc2cn(C)c3ccccc23)CC1	none
Cc1ccc(-c2nn(-c3ccccc3)cc2C2CC(c3cccs3)=NN2C(=O)CCCC(=O)O)cc1 (stereo not drawn)	Scp-1 inhibitor 89.1
O=C(OC12CCCN(C1)/C(=C/c1cccnc1)C2)c1ccco1 (stereo not drawn)	none (no result: LMPTP block, STEP inh, Scp-1 inhibitor, NadD block)
CC(C)CN1C(=O)[C@]2(CC(=O)N(C)C2c2ccccc2)c2cc(-n3cc(CCCC#N)nn3)ccc21 (stereo partly drawn)	none (no result: LMPTP block, STEP inh, Scp-1 inhibitor, NadD block)
COCCCn1c(-c2cccc(Cl)c2)nc2c1c(=O)[nH]c(=O)n2Cc1ccccc1	none
C/C(=N\NS(=O)(=O)c1ccc(Cl)c([N+](=O)[O-])c1)c1ccc(C)o1	LMPTP block 54.6
CC(C)(C)n1nc2c(c1NC(=O)COc1ccc(Cl)cc1)CSC2	NadD block 46.5 (no result: rCAG binder)
CN1C(=O)c2cc(NC(=O)Nc3ccccc3F)ccc2OC[C@H]2O[C@@H](CC(=O)NCc3ccc(-c4ccccc4)cc3)CC[C@@H]21	none (no result: LMPTP block, STEP inh, Scp-1 inhibitor, NadD block)
O=C(Nc1nnc(SCc2ccc(F)cc2)s1)C1CC(=O)N(c2ccc3c(c2)OCCO3)C1 (stereo not drawn)	none
Cc1ccnc(NC(c2cccnc2)c2ccc3cccnc3c2O)c1 (stereo not drawn)	LMPTP block 53.9
CC(C)Cc1ccc(CN2C(C)C(=O)N(Cc3cn(Cc4ccco4)nn3)CCS2(=O)=O)cc1 (stereo not drawn)	rCAG binder 50.6 (no result: Scp-1 inhibitor)
C#CCOCCOCCOCCNc1nc(N2CCN(C(=O)CCCCCCCCCCNC(=O)[C@@H](CCSC)n3cc(CCO)nn3)CC2)nc(N2CCN(C(=O)CCCCCCCCCCNC(=O)[C@H](CCCN=C(N)N)n3cc(C[C@@H](C)CC)nn3)CC2)n1	NadD block 71.4 (no result: rCAG binder)
C#CCOCCOCCOCCNc1nc(N2CCN(C(=O)C(Cc3cc4ccccc4[nH]3)n3cc(C(N)C(C)CC)nn3)CC2)nc(N2CCN(C(=O)C(Cc3cc4ccccc4[nH]3)n3cc(C(N)C(C)CC)nn3)CC2)n1 (stereo not drawn)	NadD block 41.6 (no result: rCAG binder)
Cn1c(=O)oc2cc(S(=O)(=O)N3CCN(CCO)CC3)ccc21	none (no result: LMPTP block, STEP inh, Scp-1 inhibitor, NadD block)
COc1ccc(S(=O)(=O)Nc2ccc(S(=O)(=O)Nc3ccc(F)cc3)cc2)cc1C	rCAG binder 46.8
COCCn1c(=NC(=O)c2ccc(S(=O)(=O)N3CCOCC3)cc2)sc2cc(S(N)(=O)=O)ccc21	none
CN1c2ccccc2C(O)=C(C(=S)Nc2ccc(Cl)cc2)S1(=O)=O	rCAG binder 68.5
O=C1/C(=C\c2cc(Br)cc(Br)c2O)SC(=S)N1Cc1ccccc1	NadD block 42.1 (no result: rCAG binder)
CCOc1ccc(N(CC(=O)Nc2c(C)n(C)n(-c3ccccc3)c2=O)S(=O)(=O)c2cc(OC)ccc2OC)cc1	none (no result: LMPTP block, STEP inh, Scp-1 inhibitor, NadD block)
C/C(=N/Nc1ccc(C(=O)c2c(C)cc3ccccn23)cc1[N+](=O)[O-])c1ccc(O)cc1	NadD block 32
Cc1cc(C(=O)NNC(=O)/C=C/c2ccco2)c(C)o1	Scp-1 inhibitor 65.7
O=c1c2cc([N+](=O)[O-])ccc2sn1-c1ccccc1	none (no result: Scp-1 inhibitor)
CN(c1ccc(OCC(=O)Nc2ccccc2C(=O)O)cc1)S(=O)(=O)c1ccc(Cl)cc1	rCAG binder 55.0
Cc1ccc(NC(=O)CN2C(=O)N/C(=C/c3cccn3-c3ccc(C(=O)O)cc3)C2=O)cc1	LMPTP block 50.0, STEP inh 97.0, rCAG binder 55.7, Scp-1 inhibitor 92.7

Screening results as filed in PubChem.
